Laboratory results: ChEMBL document CHEMBL1145524, “Structure-based activity prediction for an enzyme of unknown function” (Nature, 2007)

Assays:
[1] = target: T1, Adenosylhomocysteinase (Thermotoga maritima (strain ATCC 43589 / MSB8 / DSM 3109 / JCM 10099)) (UniProt O51933); test: (§1) Activity of Thermotoga maritima S-adenosyl-L-homocysteine hydrolase Tm0172 assessed as homocysteine hydrolysis
T1 sequence (whole entry): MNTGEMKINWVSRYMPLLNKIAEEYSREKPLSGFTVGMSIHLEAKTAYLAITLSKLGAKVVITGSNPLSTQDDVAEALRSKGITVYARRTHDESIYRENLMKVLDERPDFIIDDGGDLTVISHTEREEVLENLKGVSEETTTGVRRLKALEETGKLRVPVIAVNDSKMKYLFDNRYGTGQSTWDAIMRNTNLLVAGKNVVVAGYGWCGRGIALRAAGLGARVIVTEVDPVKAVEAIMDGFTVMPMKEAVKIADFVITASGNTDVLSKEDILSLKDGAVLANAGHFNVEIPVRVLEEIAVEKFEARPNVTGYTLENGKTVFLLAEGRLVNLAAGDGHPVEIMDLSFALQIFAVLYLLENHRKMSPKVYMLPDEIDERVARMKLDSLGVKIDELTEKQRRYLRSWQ
Method in brief: (§2)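 Tm0172 expressed in E. coli (arabinose induction), heat-treated 65 °C and purified on chelating Sepharose as His-tagged protein. Assay: 100 mM HEPES pH 8.0, 1.0 mM DTNB, 1.0 mM EDTA, 13 μM Tm0172, substrate up to 10 mM, 30 °C. kcat and kcat/Km obtained by fitting initial velocities to the Michaelis–Menten equation.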

[2] = substrate: Nc1ncnc2c1ncn2[C@@H]1O[C@H](CO)[C@@H](O)[C@H]1O; test: (§3) Activity of Thermotoga maritima S-adenosyl-homocysteine deaminase Tm0936 assessed as ammonia production
Method in brief: (§4)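 Recombinant Tm0936 was expressed in E. coli, heat-treated at 65 °C, then purified by anion exchange and gel filtration (Zn-containing). Ammonia release was coupled to glutamate dehydrogenase, with NADH loss read at 340 nm. Assay: 100 mM HEPES pH 8.0, 7.4 mM α-ketoglutarate, 0.4 mM NADH, 6 units GDH, 30 °C. kcat and kcat/Km came from fitting initial velocities versus substrate concentration.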

[3] = substrate: CSC[C@H]1O[C@@H](n2cnc3c(N)ncnc32)[C@H](O)[C@@H]1O; test: as §3; method in brief: as §4
[4] = substrate: Nc1ncnc2c1ncn2[C@@H]1O[C@H](CSCC[C@H](N)C(=O)O)[C@@H](O)[C@H]1O; test: as §3; method in brief: as §4
[5] = substrate: Nc1ncnc2c1ncn2[C@@H]1O[C@H](COP(=O)(O)O)[C@@H](O)[C@H]1O; test: as §3; method in brief: as §4
[6] = substrate: C[S+](CC[C@H](N)C(=O)[O-])C[C@H]1O[C@@H](n2cnc3c(N)ncnc32)[C@H](O)[C@@H]1O; test: as §3; method in brief: as §4
[7] = substrate: Nc1ncnc2c1ncn2[C@@H]1O[C@H](CO)[C@@H](O)[C@H]1O; test: (§5) Ratio of Kcat to Km for Thermotoga maritima S-adenosyl-homocysteine deaminase Tm0936 assessed as ammonia production; method in brief: as §4
[8] = substrate: CSC[C@H]1O[C@@H](n2cnc3c(N)ncnc32)[C@H](O)[C@@H]1O; test: as §5; method in brief: as §4
[9] = substrate: Nc1ncnc2c1ncn2[C@@H]1O[C@H](CSCC[C@H](N)C(=O)O)[C@@H](O)[C@H]1O; test: as §5; method in brief: as §4
[10] = substrate: Nc1ncnc2c1ncn2[C@@H]1O[C@H](CSCC[C@H](N)C(=O)O)[C@@H](O)[C@H]1O; test: Ratio of Kcat to Km for Thermotoga maritima S-adenosyl-L-homocysteine hydrolase Tm0172 assessed as homocysteine hydrolysis; method in brief: as §2
[11] = substrate: Nc1ncnc2c1ncn2[C@@H]1O[C@H](CSCC[C@H](N)C(=O)O)[C@@H](O)[C@H]1O; test: as §1; method in brief: as §2

Nc1ncnc2c1ncn2[C@@H]1O[C@H](CSCC[C@H](N)C(=O)O)[C@@H](O)[C@H]1O
kcat [1]: 0.004 s⁻¹

B1: 5-methylthioadenosine/S-adenosylhomocysteine deaminase (Thermotoga maritima (strain ATCC 43589 / MSB8 / DSM 3109 / JCM 10099)), Q9X034 (protein)
chain: MIIGNCLILKDFSSEPFWGAVEIENGTIKRVLQGEVKVDLDLSGKLVMPALFNTHTHAPMTLLRGVAEDLSFEEWLFSKVLPIEDRLTEKMAYYGTILAQMEMARHGIAGFVDMYFHEEWIAKAVRDFGMRALLTRGLVDSNGDDGGRLEENLKLYNEWNGFEGRIFVGFGPHSPYLCSEEYLKRVFDTAKSLNAPVTIHLYETSKEEYDLEDILNIGLKEVKTIAAHCVHLPERYFGVLKDIPFFVSHNPASNLKLGNGIAPVQRMIEHGMKVTLGTDGAASNNSLNLFFEMRLASLLQKAQNPRNLDVNTCLKMVTYDGAQAMGFKSGKIEEGWNADLVVIDLDLPEMFPVQNIKNHLVHAFSGEVFATMVAGKWIYFDGEYPTIDSEEVKRELARIEKELYSS
Km [2]: 250 µM
kcat [2]: 2.3 s⁻¹
Km [3]: 44 µM
kcat [3]: 7.2 s⁻¹
Km [4]: 210 µM
kcat [4]: 12.2 s⁻¹
kcat [5]: 1 10^-3/s
kcat [6]: 1 10^-3/s
kcat/Km [7]: 9.2 10^3/M/s
kcat/Km [8]: 1.5 10^5/M/s
kcat/Km [9]: 5.8 10^4/M/s

B2: Adenosylhomocysteinase (Thermotoga maritima (strain ATCC 43589 / MSB8 / DSM 3109 / JCM 10099)), O51933 (protein)
chain: MNTGEMKINWVSRYMPLLNKIAEEYSREKPLSGFTVGMSIHLEAKTAYLAITLSKLGAKVVITGSNPLSTQDDVAEALRSKGITVYARRTHDESIYRENLMKVLDERPDFIIDDGGDLTVISHTEREEVLENLKGVSEETTTGVRRLKALEETGKLRVPVIAVNDSKMKYLFDNRYGTGQSTWDAIMRNTNLLVAGKNVVVAGYGWCGRGIALRAAGLGARVIVTEVDPVKAVEAIMDGFTVMPMKEAVKIADFVITASGNTDVLSKEDILSLKDGAVLANAGHFNVEIPVRVLEEIAVEKFEARPNVTGYTLENGKTVFLLAEGRLVNLAAGDGHPVEIMDLSFALQIFAVLYLLENHRKMSPKVYMLPDEIDERVARMKLDSLGVKIDELTEKQRRYLRSWQ
kcat/Km [10]: 1.1 10^2/M/s
Km [11]: 21 µM
